According to ChEMBL document CHEMBL4177624, “Rationally designed hecogenin thiosemicarbazone analogs as novel MEK inhibitors for the control of breast malignancies” (Bioorg Med Chem, 2017):
Active and inactive are the calls of the source. No cut-off for these calls is given here.

Key:
MDA-MB-231 [1] = assay: Cytotoxicity against human MDA-MB-231 cells at 1.25 uM after 24 hrs by LDH release assay (reference value: 100%); format: functional
Procedure, shortened: (§1)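 MDA-MB-231 cells were treated at four concentrations. LDH released into the culture medium through damaged plasma membranes was measured with a commercial LDH cytotoxicity kit and expressed as percent cytotoxicity.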

MDA-MB-231 [2] = assay: Antitumor activity against human GFP-fused MDA-MB-231 cells xenografted in Foxn1nu/Foxn1+ mouse assessed as tumor growth inhibition at 10 mg/kg, ip administered 3 times per week for 28 days relative to control; format: functional; conditions: MDA-MB-231, ip, 672 h, read-out: TGI
Procedure, shortened: (§2)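 Athymic nude Foxn1nu/Foxn1+ mice given orthotopic MDA-MB-231/GFP implants. Once tumors were palpable (5-day latency), mice received 10 mg/kg ip three times weekly for 28 days; controls got vehicle. Tumor volume tracked by caliper, giving percent growth inhibition at study end. Body weight checked at each dose and toxicity signs observed.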

MDA-MB-231 [3] = assay: Cytotoxicity against human MDA-MB-231 cells at 10 uM after 24 hrs by LDH release assay (reference value: 100%); format: functional; procedure, shortened: as §1
MDA-MB-231 [4] = assay: Antiproliferative activity against human MDA-MB-231 cells after 72 hrs by MTT assay; format: functional, cell-based; conditions: MDA-MB-231, 72 h
Procedure, shortened: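 MDA-MB-231 triple-negative breast cancer cells were exposed to a range of concentrations for 72 h. Proliferation was read by MTT. Results are given as mean percent viability versus concentration, with IC₅₀ ± SEM calculated from the curve.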

[5] = target: T1, Dual specificity mitogen-activated protein kinase kinase; MEK1/2 (Homo sapiens) (UniProt P36507+Q02750); assay: Inhibition of MEK in human MDA-MB-231 cell lysate assessed as reduction in MAPK phosphorylation at 1.5 to 4 uM after 72 hrs by Western blot analysis
T1 sequence (P36507 whole entry, looked up): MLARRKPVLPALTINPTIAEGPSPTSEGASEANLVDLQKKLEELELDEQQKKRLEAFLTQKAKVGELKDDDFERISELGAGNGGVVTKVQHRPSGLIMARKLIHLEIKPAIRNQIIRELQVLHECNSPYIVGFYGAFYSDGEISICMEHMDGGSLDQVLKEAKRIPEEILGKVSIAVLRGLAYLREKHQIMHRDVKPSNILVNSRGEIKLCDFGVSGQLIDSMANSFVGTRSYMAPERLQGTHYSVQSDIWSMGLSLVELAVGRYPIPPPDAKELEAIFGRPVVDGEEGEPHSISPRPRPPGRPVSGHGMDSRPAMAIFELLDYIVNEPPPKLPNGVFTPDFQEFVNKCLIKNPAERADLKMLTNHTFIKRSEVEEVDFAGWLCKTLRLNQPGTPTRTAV
T1 sequence (Q02750 whole entry, looked up): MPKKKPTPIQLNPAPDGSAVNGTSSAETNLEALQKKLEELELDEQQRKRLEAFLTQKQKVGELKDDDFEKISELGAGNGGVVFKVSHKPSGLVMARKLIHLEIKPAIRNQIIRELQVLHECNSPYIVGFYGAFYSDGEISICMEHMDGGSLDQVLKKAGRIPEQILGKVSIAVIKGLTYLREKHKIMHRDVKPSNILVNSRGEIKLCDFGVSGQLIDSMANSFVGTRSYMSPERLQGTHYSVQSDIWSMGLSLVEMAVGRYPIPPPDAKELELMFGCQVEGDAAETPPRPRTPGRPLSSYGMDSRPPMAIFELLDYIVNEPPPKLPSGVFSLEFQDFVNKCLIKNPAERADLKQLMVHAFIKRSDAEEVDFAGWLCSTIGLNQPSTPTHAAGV
Procedure, shortened: (§3)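 MDA-MB-231 cells treated with two doses or vehicle, then lysed. Western blot of phosphorylated MEK, ERK (MAPK) and MSK, each compared with vehicle control.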

[6] = target: T1, Dual specificity mitogen-activated protein kinase kinase; MEK1/2 (Homo sapiens); assay: Inhibition of MEK in human MDA-MB-231 cell lysate assessed as reduction in MSK phosphorylation at 1.5 to 4 uM after 72 hrs by Western blot analysis; procedure, shortened: as §3
MDA-MB-231 [7] = assay: Cytotoxicity against human MDA-MB-231 cells at 10 uM after 24 hrs by LDH release assay relative to control; format: functional
SK-BR-3 = assay: Antiproliferative activity against human SKBR3 cells after 72 hrs by MTT assay; format: functional, cell-based; conditions: SK-BR-3, 72 h
Procedure, shortened: (§4)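 Six human breast carcinoma lines of differing molecular and phenotypic character were each exposed to a range of concentrations for 72 h. Proliferation was read by MTT. Results are given as mean percent viability, with IC₅₀ ± SEM calculated per cell line.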

MDA-MB-231 [8] = assay: Cytotoxicity against human MDA-MB-231 cells at 5 uM after 24 hrs by LDH release assay (reference value: 100%); format: functional; procedure, shortened: as §1
Mus musculus = assay: Toxicity in Foxn1nu/Foxn1+ mouse xenografted with human GFP-fused MDA-MB-231 cells assessed as reduction in body weight at 10 mg/kg, ip administered 3 times per week for 28 days relative to control; format: organism-based; conditions: in vivo, 672 h; procedure, shortened: as §2
MDA-MB-231 [9] = assay: Antimigratory activity against human MDA-MB-231 cells after 24 hrs by scratch wound-healing assay; format: functional, cell-based
MCF7 = assay: Antiproliferative activity against human MCF7 cells after 72 hrs by MTT assay; format: functional, cell-based; conditions: MCF7, 72 h; procedure, shortened: as §4
MCF-10A = assay: Cytotoxicity against human MCF10A cells at 1 to 20 uM by MTT assay; format: cell-based
Procedure, shortened: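 Immortalized, non-tumorigenic MCF-10A mammary epithelial cells were treated at several concentrations (1-20 μM). Mean percent viability was compared with the matching vehicle control-treated group.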

MDA-MB-231 [10] = assay: Antiinvasive activity against human MDA-MB-231 cells after 24 hrs by cell invasion assay; format: functional, cell-based; conditions: MDA-MB-231, 24 h
Procedure, shortened: (§5)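 Invasion of MDA-MB-231 cells through extracellular matrix coating in a CultreCoat chamber, four doses, 24 h after plating. Non-invaded cells on the upper surface imaged by microscopy. Percent invasion read against vehicle control; IC50 taken from the dose-response curve.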

[11] = target: T1, Dual specificity mitogen-activated protein kinase kinase; MEK1/2 (Homo sapiens); assay: Inhibition of MEK phosphorylation in human MDA-MB-231 cell lysate at 1.5 to 4 uM after 72 hrs by Western blot analysis; procedure, shortened: as §3
MDA-MB-231 [12] = assay: Antiinvasive activity against human MDA-MB-231 cells at 5 uM after 24 hrs by cell invasion assay relative to control; format: functional
Procedure, shortened: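 MDA-MB-231 cells were plated in CultreCoat coated-insert invasion chambers and treated at four concentrations or with vehicle. At 24 h post-plating, non-invading cell density on the upper surface was assessed by microscopy. Percent invasion inhibition relative to vehicle was calculated, and IC₅₀ was derived from the dose-response.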

BT-474 = assay: Antiproliferative activity against human BT474 cells after 72 hrs by MTT assay; format: functional, cell-based; conditions: BT-474, 72 h; procedure, shortened: as §4
MDA-MB-231 [13] = assay: Cytotoxicity against human MDA-MB-231 cells at 2.5 uM after 24 hrs by LDH release assay (reference value: 100%); format: functional; procedure, shortened: as §1
T47D = assay: Antiproliferative activity against human T47D cells after 72 hrs by MTT assay; format: functional, cell-based; procedure, shortened: as §4
MDA-MB-468 = assay: Antiproliferative activity against human MDA-MB-468 cells after 72 hrs by MTT assay; format: functional, cell-based; conditions: MDA-MB-468, 72 h; procedure, shortened: as §4
MDA-MB-231 [14] = assay: Cytotoxicity against human MDA-MB-231 cells at 100 uM after 24 hrs by LDH release assay relative to control; format: functional
Procedure, shortened: (§6)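 LDH release kit on MDA-MB-231 cells at four doses. LDH in the culture medium used as the marker of plasma membrane damage, expressed as percent cytotoxicity.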

MDA-MB-231 [15] = assay: Cytotoxicity against human MDA-MB-231 cells at 75 uM after 24 hrs by LDH release assay (reference value: 100%); format: functional; procedure, shortened: as §6
MDA-MB-231 [16] = assay: Antiinvasive activity against human MDA-MB-231 cells at 80 uM after 24 hrs by cell invasion assay relative to control; format: functional; procedure, shortened: as §5
MDA-MB-231 [17] = assay: Cytotoxicity against human MDA-MB-231 cells at 25 uM after 24 hrs by LDH release assay (reference value: 100%); format: functional; procedure, shortened: as §6
MDA-MB-231 [18] = assay: Cytotoxicity against human MDA-MB-231 cells at 100 uM after 24 hrs by LDH release assay (reference value: 100%); format: functional; procedure, shortened: as §6
MDA-MB-231 [19] = assay: Antimigratory activity against human MDA-MB-231 cells at 10 to 80 uM after 24 hrs by scratch wound-healing assay; format: functional, cell-based
MDA-MB-231 [20] = assay: Cytotoxicity against human MDA-MB-231 cells at 50 uM after 24 hrs by LDH release assay (reference value: 100%); format: functional; procedure, shortened: as §6

| Structure (SMILES) | IC50 (MDA-MB-231 [4]) [µM] | IC50 (SK-BR-3) [µM] | IC50 (MCF7) [µM] | IC50 (BT-474) [µM] | IC50 (T47D) [µM] | IC50 (MDA-MB-468) [µM] | further results |
| --- | --- | --- | --- | --- | --- | --- | --- |
| Cc1ccccc1NC(=S)N/N=C1\C[C@H]2[C@@H](CC[C@H]3C[C@@H](O)CC[C@@]32C)[C@@H]2C[C@@H]3O[C@]4(CC[C@@H](C)CO4)[C@@H](C)[C@@H]3[C@@]12C | 1.9 | 2.3 | 2.1 | 2.6 | 3 | 2.4 | Activity (MDA-MB-231 [1]): 0.74%; inhibition in vivo at 10 mg/kg (MDA-MB-231 [2]): 78.1%; Activity (MDA-MB-231 [3]): 5.94%; inhibition [5]: Active; inhibition [6]: Active; Activity (MDA-MB-231 [7]): 5.9%; Activity (MDA-MB-231 [8]): 1.8%; Activity (Mus musculus): Non-Toxic; Activity (MDA-MB-231 [9]): Dose-dependent effect; IC50 (MDA-MB-231 [9]; MDA-MB-231, 24 h): 2.5 µM; Activity (MCF-10A): Non-Toxic; IC50 (MDA-MB-231 [10]): 2.2 µM; inhibition [11]: Active; Activity (MDA-MB-231 [12]): 92.4%; Activity (MDA-MB-231 [13]): 1.27% |
| C[C@@H]1CC[C@@]2(OC1)O[C@H]1C[C@H]3[C@@H]4CC[C@H]5C[C@@H](O)CC[C@]5(C)[C@H]4C/C(=N\NC(=S)Nc4ccc(Oc5ccccc5)cc4)[C@]3(C)[C@H]1[C@@H]2C | 28.1 | 29 | 27 | 31.2 | > 40 | 30.8 | – |
| C[C@@H]1CC[C@@]2(OC1)O[C@H]1C[C@H]3[C@@H]4CC[C@H]5C[C@@H](O)CC[C@]5(C)[C@H]4C/C(=N\NC(=S)Nc4ccccc4C(F)(F)F)[C@]3(C)[C@H]1[C@@H]2C | 2.1 | 2.1 | 2.2 | 3.1 | 2.4 | 2.7 | – |
| C[C@@H]1CC[C@@]2(OC1)O[C@H]1C[C@H]3[C@@H]4CC[C@H]5C[C@@H](O)CC[C@]5(C)[C@H]4C/C(=N\NC(=O)Nc4ccc(Cl)cc4)[C@]3(C)[C@H]1[C@@H]2C | 8.5 | 9 | 9.1 | 9.8 | 12 | 11.3 | – |
| C[C@@H]1CC[C@@]2(OC1)O[C@H]1C[C@H]3[C@@H]4CC[C@H]5C[C@@H](O)CC[C@]5(C)[C@H]4C/C(=N\NC(=S)Nc4ccc(C(F)(F)F)cc4)[C@]3(C)[C@H]1[C@@H]2C | 3.2 | 4 | 3.7 | 4.4 | 3.8 | 3.9 | – |
| C[C@@H]1CC[C@@]2(OC1)O[C@H]1C[C@H]3[C@@H]4CC[C@H]5C[C@@H](O)CC[C@]5(C)[C@H]4CC(=O)[C@]3(C)[C@H]1[C@@H]2C | 28.7 | 33.3 | 31 | 38.2 | 36.6 | 35.2 | inhibition in vivo at 10 mg/kg (MDA-MB-231 [2]): 57.4%; Activity (MDA-MB-231 [14]): 27.8%; Activity (MDA-MB-231 [15]): 10.3%; inhibition [5]: Active; inhibition [6]: Active; Activity (MDA-MB-231 [16]): 86.2%; Activity (MDA-MB-231 [17]): 0.04%; Activity (MDA-MB-231 [18]): 27.8%; Activity (Mus musculus): Non-Toxic; IC50 (MDA-MB-231 [10]): 37.1 µM; inhibition [11]: Active; Activity (MDA-MB-231 [19]): Active; Activity (MDA-MB-231 [20]): 2.72% |

The next lines start with results.

| IC50 (MDA-MB-231 [4]) [µM] | IC50 (SK-BR-3) [µM] | IC50 (MCF7) [µM] | IC50 (BT-474) [µM] | IC50 (T47D) [µM] | IC50 (MDA-MB-468) [µM] | Structure (SMILES) | further results |
| --- | --- | --- | --- | --- | --- | --- | --- |
| 2.3 | 2.9 | 2.5 | 3.2 | 4.2 | 2.8 | Cc1cccc(C)c1NC(=S)N/N=C1\C[C@H]2[C@@H](CC[C@H]3C[C@@H](O)CC[C@@]32C)[C@@H]2C[C@@H]3O[C@]4(CC[C@@H](C)CO4)[C@@H](C)[C@@H]3[C@@]12C | – |
| 7.3 | 7.9 | 7.5 | 10.3 | 11.5 | 8 | C[C@@H]1CC[C@@]2(OC1)O[C@H]1C[C@H]3[C@@H]4CC[C@H]5C[C@@H](O)CC[C@]5(C)[C@H]4C/C(=N\NC(=S)Nc4ccc([N+](=O)[O-])cc4)[C@]3(C)[C@H]1[C@@H]2C | – |
| 5.5 | 6.2 | 5.3 | 7.5 | 7.8 | 5.9 | C[C@@H]1CC[C@@]2(OC1)O[C@H]1C[C@H]3[C@@H]4CC[C@H]5C[C@@H](O)CC[C@]5(C)[C@H]4C/C(=N\NC(=S)Nc4ccc5c(c4)OCO5)[C@]3(C)[C@H]1[C@@H]2C | – |
